Source: ChEMBL document CHEMBL5653631, “A Potent and Selective ULK1 Inhibitor Suppresses Autophagy and Sensitizes Cancer Cells to Nutrient Stress” (iScience, 2018)
One block for each compound: values may come before it. Calls of active or inactive are those of the source. The rule behind the calls is not given here.

How the values were obtained:
[1] = target: Mitogen-activated protein kinase 8 (Homo sapiens) (UniProt P45983); assay: Inhibition of human recombinant JNK1 at 500 nM related to control ULK1
[2] = target: 5'-AMP-activated protein kinase catalytic subunit alpha-2 (Homo sapiens) (UniProt P54646); assay: Inhibition of human recombinant AMPKa2 at 500 nM in presence of ATP by radiometric assay relative to control
How it was run: (§1)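 Panel of 327 recombinant human kinases, each assayed in vitro by radiometric activity assay in duplicate at a single inhibitor concentration per compound, chosen with reference to its ULK1 inhibition. Activity remaining was expressed as percent of vehicle control, and percent inhibition was calculated as 100 minus percent activity remaining.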

[3] = target: Tyrosine-protein kinase Tec (Homo sapiens) (UniProt P42680); assay: Inhibition of human recombinant TEC at 15 nM related to control ULK1
[4] = target: Tau-tubulin kinase 2 (Homo sapiens) (UniProt Q6IQ55); assay: Inhibition of human recombinant TTBK2 at 15 nM related to control ULK1
[5] = target: Death-associated protein kinase 2 (Homo sapiens) (UniProt Q9UIK4); assay: Inhibition of human recombinant DAPK2 at 15 nM in presence of ATP by radiometric assay relative to control
[6] = target: T1, Serine/threonine-protein kinase Nek9 (Homo sapiens) (UniProt Q8TD19); assay: Inhibition of human recombinant NEK9 at 15 nM in presence of ATP by radiometric assay relative to control
T1 sequence (whole entry): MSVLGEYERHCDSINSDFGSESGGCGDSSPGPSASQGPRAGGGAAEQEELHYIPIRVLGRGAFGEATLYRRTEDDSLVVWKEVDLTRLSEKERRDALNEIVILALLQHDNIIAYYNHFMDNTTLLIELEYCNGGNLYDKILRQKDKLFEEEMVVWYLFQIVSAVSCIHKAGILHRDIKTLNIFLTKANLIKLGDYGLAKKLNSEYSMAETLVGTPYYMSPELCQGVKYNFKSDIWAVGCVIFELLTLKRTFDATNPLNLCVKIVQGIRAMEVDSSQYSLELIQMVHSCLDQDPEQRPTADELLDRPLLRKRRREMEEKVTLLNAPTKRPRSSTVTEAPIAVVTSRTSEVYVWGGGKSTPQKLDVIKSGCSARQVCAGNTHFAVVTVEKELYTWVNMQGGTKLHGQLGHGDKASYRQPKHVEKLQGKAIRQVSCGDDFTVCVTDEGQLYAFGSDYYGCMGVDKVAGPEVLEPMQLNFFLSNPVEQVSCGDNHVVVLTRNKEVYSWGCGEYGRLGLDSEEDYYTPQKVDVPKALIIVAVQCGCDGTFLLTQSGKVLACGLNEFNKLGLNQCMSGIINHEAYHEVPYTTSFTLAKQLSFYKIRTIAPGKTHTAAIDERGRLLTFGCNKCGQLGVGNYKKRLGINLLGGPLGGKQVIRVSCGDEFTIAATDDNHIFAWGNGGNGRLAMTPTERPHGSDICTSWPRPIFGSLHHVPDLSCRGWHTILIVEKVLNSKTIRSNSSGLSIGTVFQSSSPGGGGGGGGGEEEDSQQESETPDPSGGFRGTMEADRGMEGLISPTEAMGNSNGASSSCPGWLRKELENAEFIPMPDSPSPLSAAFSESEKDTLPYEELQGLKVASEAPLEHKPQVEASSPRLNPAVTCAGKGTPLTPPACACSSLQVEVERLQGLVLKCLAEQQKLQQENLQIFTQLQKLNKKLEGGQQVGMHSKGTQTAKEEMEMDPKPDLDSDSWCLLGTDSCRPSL

[7] = target: T2, Activin receptor type-1B (Homo sapiens) (UniProt P36896); assay: Inhibition of human recombinant ALK4 at 15 nM in presence of ATP by radiometric assay relative to control; how it was run: as §1
T2 sequence (whole entry): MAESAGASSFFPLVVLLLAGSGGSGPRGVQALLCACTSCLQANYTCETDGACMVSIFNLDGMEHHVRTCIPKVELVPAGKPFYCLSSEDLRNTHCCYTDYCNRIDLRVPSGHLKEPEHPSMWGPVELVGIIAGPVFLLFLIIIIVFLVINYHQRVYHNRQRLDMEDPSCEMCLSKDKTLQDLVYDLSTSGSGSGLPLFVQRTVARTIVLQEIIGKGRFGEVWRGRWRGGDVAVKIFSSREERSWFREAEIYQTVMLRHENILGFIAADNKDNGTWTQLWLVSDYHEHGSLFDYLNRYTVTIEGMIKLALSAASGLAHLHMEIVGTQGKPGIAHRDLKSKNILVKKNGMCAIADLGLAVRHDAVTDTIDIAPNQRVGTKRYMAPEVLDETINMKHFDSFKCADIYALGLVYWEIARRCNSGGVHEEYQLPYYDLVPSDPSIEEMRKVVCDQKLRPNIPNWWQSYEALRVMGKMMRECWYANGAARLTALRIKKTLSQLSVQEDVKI

[8] = target: Death-associated protein kinase 2 (Homo sapiens) (UniProt Q9UIK4); assay: Inhibition of human recombinant DAPK2 at 40 nM in presence of ATP by radiometric assay relative to control
[9] = target: Serine/threonine-protein kinase 26 (Homo sapiens) (UniProt Q9P289); assay: Inhibition of human recombinant MST4 at 40 nM in presence of ATP by radiometric assay relative to control
[10] = tested on: U2OS; assay: Inhibition of autophagy in human U2OS cells assessed as reduction in phagophore formation at 5 uM incubated for 2.5 hrs by Fluorescent microscopy based analysis; assay type: functional, cell-based
How it was run: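 U2OS cells treated 2.5 hr with vehicle or 100 nM AZD8055, with or without 5 μM inhibitor; fixed and immunostained for endogenous ATG12; ATG12-positive puncta (phagophores) assessed by fluorescence microscopy.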

[11] = target: Receptor tyrosine-protein kinase erbB-2 (Homo sapiens) (UniProt P04626); assay: Inhibition of human recombinant ErbB2 at 40 nM related to control ULK1
[12] = target: [Pyruvate dehydrogenase (acetyl-transferring)] kinase isozyme 4, mitochondrial (Homo sapiens) (UniProt Q16654); assay: Inhibition of human recombinant PDHK4 at 40 nM in presence of ATP by radiometric assay relative to control
[13] = target: T3, Testis-specific serine/threonine-protein kinase 4 (Homo sapiens) (UniProt Q6SA08); assay: Inhibition of human recombinant TSSK4 at 40 nM in presence of ATP by radiometric assay relative to control
T3 sequence (whole entry): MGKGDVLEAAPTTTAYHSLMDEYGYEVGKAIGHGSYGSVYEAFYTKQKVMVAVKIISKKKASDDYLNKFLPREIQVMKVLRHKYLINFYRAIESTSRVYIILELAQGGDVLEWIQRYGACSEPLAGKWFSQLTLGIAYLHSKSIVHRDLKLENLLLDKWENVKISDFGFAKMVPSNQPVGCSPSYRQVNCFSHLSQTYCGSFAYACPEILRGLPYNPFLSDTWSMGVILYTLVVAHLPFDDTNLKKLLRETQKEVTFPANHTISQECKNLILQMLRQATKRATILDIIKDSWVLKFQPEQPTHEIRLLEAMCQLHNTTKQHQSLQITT

Sequence of Death-associated protein kinase 2 (Homo sapiens) (Q9UIK4 whole entry, looked up): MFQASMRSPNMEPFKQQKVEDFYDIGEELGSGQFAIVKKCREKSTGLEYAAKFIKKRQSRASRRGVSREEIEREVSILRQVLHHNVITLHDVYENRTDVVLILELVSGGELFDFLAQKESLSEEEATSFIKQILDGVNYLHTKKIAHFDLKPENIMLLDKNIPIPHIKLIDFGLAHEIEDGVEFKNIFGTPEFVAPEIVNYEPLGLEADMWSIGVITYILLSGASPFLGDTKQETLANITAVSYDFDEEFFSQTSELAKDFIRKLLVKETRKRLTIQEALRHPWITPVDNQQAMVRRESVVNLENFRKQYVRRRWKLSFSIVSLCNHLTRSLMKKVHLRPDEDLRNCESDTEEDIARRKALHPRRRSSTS
Sequence of Serine/threonine-protein kinase 26 (Homo sapiens) (Q9P289 2-416 limits assumed): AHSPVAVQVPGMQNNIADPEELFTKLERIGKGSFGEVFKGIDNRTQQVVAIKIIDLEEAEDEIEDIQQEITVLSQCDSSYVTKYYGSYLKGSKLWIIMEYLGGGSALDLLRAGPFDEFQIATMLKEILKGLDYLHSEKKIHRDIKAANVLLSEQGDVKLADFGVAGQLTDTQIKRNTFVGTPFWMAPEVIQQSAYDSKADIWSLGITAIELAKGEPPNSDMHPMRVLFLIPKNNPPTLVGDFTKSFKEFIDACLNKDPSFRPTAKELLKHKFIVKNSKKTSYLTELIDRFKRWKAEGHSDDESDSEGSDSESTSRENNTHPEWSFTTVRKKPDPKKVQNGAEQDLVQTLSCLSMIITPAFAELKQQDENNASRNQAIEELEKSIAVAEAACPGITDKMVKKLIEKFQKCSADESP
Sequence of Tyrosine-protein kinase Tec (Homo sapiens) (P42680 whole entry, looked up): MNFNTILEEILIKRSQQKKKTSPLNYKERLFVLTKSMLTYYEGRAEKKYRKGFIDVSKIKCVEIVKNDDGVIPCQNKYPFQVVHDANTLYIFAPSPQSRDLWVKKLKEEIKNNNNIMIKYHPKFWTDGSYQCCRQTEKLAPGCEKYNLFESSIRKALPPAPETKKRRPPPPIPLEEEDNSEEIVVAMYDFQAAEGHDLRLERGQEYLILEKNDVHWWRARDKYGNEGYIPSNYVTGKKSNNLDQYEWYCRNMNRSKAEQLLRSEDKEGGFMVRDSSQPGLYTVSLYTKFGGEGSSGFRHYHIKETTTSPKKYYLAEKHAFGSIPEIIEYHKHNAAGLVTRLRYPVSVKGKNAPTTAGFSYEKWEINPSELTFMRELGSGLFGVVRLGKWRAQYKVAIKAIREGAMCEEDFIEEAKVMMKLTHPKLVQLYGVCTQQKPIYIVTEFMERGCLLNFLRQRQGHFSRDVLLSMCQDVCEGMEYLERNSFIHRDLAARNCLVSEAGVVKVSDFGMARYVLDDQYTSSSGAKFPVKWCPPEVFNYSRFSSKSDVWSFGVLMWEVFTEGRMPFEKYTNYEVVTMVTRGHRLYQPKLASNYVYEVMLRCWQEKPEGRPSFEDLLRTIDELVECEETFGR
Sequence of [Pyruvate dehydrogenase (acetyl-transferring)] kinase isozyme 4, mitochondrial (Homo sapiens) (Q16654 whole entry, looked up): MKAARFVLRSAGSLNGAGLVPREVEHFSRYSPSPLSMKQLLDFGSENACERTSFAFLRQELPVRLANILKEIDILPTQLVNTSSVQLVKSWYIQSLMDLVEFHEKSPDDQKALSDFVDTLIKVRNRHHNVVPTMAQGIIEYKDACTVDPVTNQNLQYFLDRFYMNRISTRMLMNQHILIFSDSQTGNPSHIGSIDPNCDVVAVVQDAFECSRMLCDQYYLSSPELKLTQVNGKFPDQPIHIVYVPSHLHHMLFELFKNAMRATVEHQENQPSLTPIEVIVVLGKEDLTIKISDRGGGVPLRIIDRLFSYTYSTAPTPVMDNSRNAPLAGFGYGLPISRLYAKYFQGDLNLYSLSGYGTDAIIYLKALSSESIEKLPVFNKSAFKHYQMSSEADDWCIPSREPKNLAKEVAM
Sequence of 5'-AMP-activated protein kinase catalytic subunit alpha-2 (Homo sapiens) (P54646 whole entry, looked up): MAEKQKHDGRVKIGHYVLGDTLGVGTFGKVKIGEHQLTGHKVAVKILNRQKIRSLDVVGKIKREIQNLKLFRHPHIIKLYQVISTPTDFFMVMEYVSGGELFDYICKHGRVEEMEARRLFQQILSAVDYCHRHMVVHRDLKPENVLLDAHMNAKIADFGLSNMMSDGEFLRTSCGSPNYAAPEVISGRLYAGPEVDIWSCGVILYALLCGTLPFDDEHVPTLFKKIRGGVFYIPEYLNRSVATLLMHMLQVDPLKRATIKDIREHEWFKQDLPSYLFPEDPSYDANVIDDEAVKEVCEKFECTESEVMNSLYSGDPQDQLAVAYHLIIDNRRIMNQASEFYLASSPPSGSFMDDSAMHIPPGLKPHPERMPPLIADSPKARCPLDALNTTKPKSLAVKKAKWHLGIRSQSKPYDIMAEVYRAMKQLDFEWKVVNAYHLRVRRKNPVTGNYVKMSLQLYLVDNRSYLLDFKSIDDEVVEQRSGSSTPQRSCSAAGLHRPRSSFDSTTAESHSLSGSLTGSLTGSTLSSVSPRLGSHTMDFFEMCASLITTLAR
Sequence of Tau-tubulin kinase 2 (Homo sapiens) (Q6IQ55 whole entry): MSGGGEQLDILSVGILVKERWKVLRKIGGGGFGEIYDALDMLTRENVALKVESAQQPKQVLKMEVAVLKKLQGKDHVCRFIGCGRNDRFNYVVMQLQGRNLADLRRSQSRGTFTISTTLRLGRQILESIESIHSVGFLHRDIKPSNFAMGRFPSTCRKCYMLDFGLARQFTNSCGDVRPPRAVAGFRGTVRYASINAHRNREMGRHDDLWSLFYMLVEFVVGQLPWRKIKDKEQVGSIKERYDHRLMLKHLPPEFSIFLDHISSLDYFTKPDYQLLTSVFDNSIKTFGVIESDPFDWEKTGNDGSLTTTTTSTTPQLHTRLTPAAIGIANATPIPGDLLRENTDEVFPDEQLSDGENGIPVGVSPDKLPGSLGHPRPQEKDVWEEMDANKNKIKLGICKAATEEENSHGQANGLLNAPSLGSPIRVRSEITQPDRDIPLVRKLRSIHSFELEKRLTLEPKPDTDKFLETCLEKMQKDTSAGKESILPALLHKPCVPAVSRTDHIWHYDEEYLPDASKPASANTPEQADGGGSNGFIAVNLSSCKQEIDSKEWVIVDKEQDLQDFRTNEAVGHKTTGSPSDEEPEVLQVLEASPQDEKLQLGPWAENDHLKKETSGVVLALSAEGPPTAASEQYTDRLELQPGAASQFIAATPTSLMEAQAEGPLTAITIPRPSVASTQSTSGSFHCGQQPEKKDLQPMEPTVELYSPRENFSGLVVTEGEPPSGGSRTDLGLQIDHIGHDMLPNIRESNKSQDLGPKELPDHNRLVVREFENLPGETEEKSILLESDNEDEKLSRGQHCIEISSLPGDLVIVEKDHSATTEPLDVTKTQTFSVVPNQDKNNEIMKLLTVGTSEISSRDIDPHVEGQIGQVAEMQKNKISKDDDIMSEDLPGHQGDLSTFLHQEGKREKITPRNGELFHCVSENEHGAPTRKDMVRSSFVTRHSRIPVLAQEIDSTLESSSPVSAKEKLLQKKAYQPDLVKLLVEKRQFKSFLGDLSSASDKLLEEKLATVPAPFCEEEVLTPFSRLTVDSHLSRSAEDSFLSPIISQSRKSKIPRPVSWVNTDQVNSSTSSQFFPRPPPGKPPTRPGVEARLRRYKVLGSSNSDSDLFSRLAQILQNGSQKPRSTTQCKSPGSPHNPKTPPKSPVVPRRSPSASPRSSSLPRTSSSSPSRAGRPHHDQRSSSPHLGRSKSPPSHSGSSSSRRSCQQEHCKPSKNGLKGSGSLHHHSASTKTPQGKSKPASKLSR
Sequence of Receptor tyrosine-protein kinase erbB-2 (Homo sapiens) (P04626 whole entry): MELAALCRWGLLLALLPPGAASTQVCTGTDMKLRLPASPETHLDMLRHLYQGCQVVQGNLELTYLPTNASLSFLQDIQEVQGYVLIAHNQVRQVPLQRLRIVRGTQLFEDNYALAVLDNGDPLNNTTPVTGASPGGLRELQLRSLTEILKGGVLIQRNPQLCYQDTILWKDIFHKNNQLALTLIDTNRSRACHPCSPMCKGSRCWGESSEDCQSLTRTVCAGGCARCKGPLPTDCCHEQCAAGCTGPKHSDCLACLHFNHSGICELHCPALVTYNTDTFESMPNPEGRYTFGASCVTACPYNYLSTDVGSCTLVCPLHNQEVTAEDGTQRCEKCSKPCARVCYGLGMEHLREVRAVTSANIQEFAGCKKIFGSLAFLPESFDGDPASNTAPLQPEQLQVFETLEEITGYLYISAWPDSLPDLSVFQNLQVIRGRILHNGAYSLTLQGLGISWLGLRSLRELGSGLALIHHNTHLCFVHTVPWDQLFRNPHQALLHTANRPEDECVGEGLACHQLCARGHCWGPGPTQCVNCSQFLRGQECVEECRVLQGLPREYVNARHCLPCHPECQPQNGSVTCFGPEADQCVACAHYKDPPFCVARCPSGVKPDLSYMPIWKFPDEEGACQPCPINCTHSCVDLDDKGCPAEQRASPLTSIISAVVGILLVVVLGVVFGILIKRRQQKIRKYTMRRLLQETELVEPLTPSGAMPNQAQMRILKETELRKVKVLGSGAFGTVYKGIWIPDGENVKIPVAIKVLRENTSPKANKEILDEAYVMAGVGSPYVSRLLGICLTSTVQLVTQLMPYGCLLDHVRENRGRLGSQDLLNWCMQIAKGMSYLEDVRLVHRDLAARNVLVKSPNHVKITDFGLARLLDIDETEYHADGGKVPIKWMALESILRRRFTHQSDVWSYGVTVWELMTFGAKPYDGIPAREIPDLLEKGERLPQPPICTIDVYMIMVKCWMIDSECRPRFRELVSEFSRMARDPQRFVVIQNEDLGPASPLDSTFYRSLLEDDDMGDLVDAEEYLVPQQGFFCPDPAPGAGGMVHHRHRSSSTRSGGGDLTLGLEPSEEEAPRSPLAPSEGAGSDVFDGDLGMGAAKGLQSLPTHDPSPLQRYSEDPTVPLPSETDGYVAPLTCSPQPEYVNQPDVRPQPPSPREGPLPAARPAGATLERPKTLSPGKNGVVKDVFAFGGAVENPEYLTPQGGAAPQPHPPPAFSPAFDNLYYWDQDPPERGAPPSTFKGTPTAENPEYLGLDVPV

- fold change (FC) [1]: 0.01
- inhibition [2]: 57%
SMILES: CNC(=O)c1ccccc1Oc1nc(Nc2cc(OC)c(OC)c(OC)c2)ncc1Br

- fold change (FC) [3]: 0
- fold change (FC) [4]: 0
- inhibition [7]: 20%
SMILES: CC(C)[C@H](NC(=O)c1cc(-c2cnn3cc(-c4ccc(OCCN5CCCCC5)cc4)cnc23)cs1)C(F)(F)F
- inhibition [5]: 6%
- inhibition [6]: 22%

- inhibition [9]: 0%
- fold change (FC) [11]: 0
- inhibition [12]: 0%
- inhibition [13]: 0%
SMILES: O=C(N[C@@H](C1CC1)C(F)(F)F)c1cc(-c2cnn3cc(-c4ccc(F)cc4)cnc23)cs1
- inhibition [8]: 0%
- inhibition [10]: Active
